Data from ChEMBL document CHEMBL2384906, “Biological activity, design, synthesis and structure activity relationship of some novel derivatives of curcumin containing sulfonamides” (Eur J Med Chem, 2013).
Converted amounts (≈) assume the structure as drawn. The source made the active and inactive calls. The rule behind the calls is not given here.

Key:
Bacillus cereus [1] = assay: Antimicrobial activity against Bacillus cereus MTCC 7350 after 24 hrs by broth micro serial dilution method; format: functional; details: MTCC 7350, 24 h
Outline: (§1)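 This was broth microdilution in autoclaved Mueller-Hinton broth. 150 µL of compound per well was serially diluted […], and 50 µL of test organism was added. Plates were incubated 24 h at 37 °C and optical density was read.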

Aspergillus flavus [2] = assay: Antifungal activity against Aspergillus flavus MTCC 1021 after 48 hrs; format: functional; details: MTCC 1021, 48 h
Aspergillus niger [3] = assay: Antifungal activity against Aspergillus niger MTCC 1108 after 48 hrs; format: functional; details: MTCC 1108, 48 h
Staphylococcus aureus [4] = assay: Antimicrobial activity against Staphylococcus aureus ATCC 11632 assessed as diameter of inhibition zone at 80 uM after 24 hrs by Kirby -Baur disc diffusion method; format: functional; details: ATCC 11632, 24 h, read-out: DIZ
Outline: (§2)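 Kirby-Bauer disc diffusion was used. Acetone stocks (160 µM) were serially doubled down to 80, 40 and 20 µM. 4 µL of each went onto 5 mm sterile paper discs, which were dried 30 min at 50 °C. Inoculum was 1.5 × 10⁸ CFU/mL diluted to 3 × 10² CFU/mL, and 50 µL was spread on Mueller-Hinton agar. After 24 h at 37 °C the inhibition-zone diameter was measured. Ciprofloxacin served as positive control.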

Escherichia coli [5] = assay: Antimicrobial activity against Escherichia coli ATCC 35218 assessed as diameter of inhibition zone at 20 uM after 24 hrs by Kirby -Baur disc diffusion method; format: functional; details: ATCC 35218, 24 h, read-out: DIZ; outline: as §2
Salmonella typhi [6] = assay: Antimicrobial activity against Salmonella typhi ATCC 23564 after 24 hrs by broth micro serial dilution method; format: functional, Salmonella enterica subsp. enterica serovar Typhi; details: Salmonella enterica, ATCC 23564, 24 h
Bacillus cereus [7] = assay: Antimicrobial activity against Bacillus cereus MTCC 7350 assessed as diameter of inhibition zone at 80 uM after 24 hrs by Kirby -Baur disc diffusion method; format: functional; details: MTCC 7350, 24 h, read-out: DIZ; outline: as §2
Trichoderma viride [8] = assay: Antifungal activity against Trichoderma viride MTCC 1107 assessed as zone of inhibition at 80 uM after 48 hrs by disc diffusion method; format: functional; details: MTCC 1107, 48 h, read-out: IZ
Outline: (§3)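 Spores from 4-day potato dextrose agar cultures, suspended in sterile water at 1.5 × 10⁵ CFU/mL. 0.2 mL was spread on potato dextrose agar. 5 mm filter-paper discs soaked with test compound were laid on the lawn. Incubation was 48 h at 28 °C, then the inhibition zone was measured in mm. Fluconazole was the positive control and acetone the negative control.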

Curvularia lunata [9] = assay: Antifungal activity against Curvularia lunata MTCC 581 after 48 hrs; format: functional; details: MTCC 581, 48 h
Pseudomonas aeruginosa [10] = assay: Antimicrobial activity against Pseudomonas aeruginosa ATCC 15499 assessed as diameter of inhibition zone at 80 uM after 24 hrs by Kirby -Baur disc diffusion method; format: functional; details: ATCC 15499, 24 h, read-out: DIZ; outline: as §2
Staphylococcus aureus [11] = assay: Antimicrobial activity against Staphylococcus aureus ATCC 11632 after 24 hrs by broth micro serial dilution method; format: functional; details: ATCC 11632, 24 h; outline: as §1
Bacillus cereus [12] = assay: Antimicrobial activity against Bacillus cereus MTCC 7350 assessed as diameter of inhibition zone at 20 uM after 24 hrs by Kirby -Baur disc diffusion method; format: functional; details: MTCC 7350, 24 h, read-out: DIZ; outline: as §2
Staphylococcus aureus [13] = assay: Antimicrobial activity against Staphylococcus aureus ATCC 11632 assessed as diameter of inhibition zone at 20 uM after 24 hrs by Kirby -Baur disc diffusion method; format: functional; details: ATCC 11632, 24 h, read-out: DIZ; outline: as §2
Aspergillus niger [14] = assay: Antifungal activity against Aspergillus niger MTCC 1108 assessed as zone of inhibition at 20 uM after 48 hrs by disc diffusion method; format: functional; outline: as §3
HepG2 = assay: Cytotoxicity against human HepG2 cells after 24 hrs by MTT assay; format: functional, cell-based
Outline: (§4)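 The MTT assay seeded 5 × 10⁴ cells per well and grew them 24 h in RPMI 1640 with compound at 2.5–200 µM. Medium without cells was the blank and adriamycin the positive control. MTT was added for 4 h at 37 °C, formazan was solubilised, and absorbance was read at 570 nm. IC50 is the concentration that cuts viability 50% against untreated cells.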

Escherichia coli [15] = assay: Antimicrobial activity against Escherichia coli ATCC 35218 assessed as diameter of inhibition zone at 80 uM after 24 hrs by Kirby -Baur disc diffusion method; format: functional; details: ATCC 35218, 24 h, read-out: DIZ; outline: as §2
QG-56 = assay: Cytotoxicity against human QG56 cells after 24 hrs by MTT assay; format: functional, cell-based; outline: as §4
Escherichia coli [16] = assay: Antimicrobial activity against Escherichia coli ATCC 35218 assessed as diameter of inhibition zone at 40 uM after 24 hrs by Kirby -Baur disc diffusion method; format: functional; details: ATCC 35218, 24 h, read-out: DIZ; outline: as §2
Aspergillus niger [17] = assay: Antifungal activity against Aspergillus niger MTCC 1108 assessed as zone of inhibition at 40 uM after 48 hrs by disc diffusion method; format: functional; details: MTCC 1108, 48 h, read-out: IZ; outline: as §3
Mus musculus = assay: Antiinflammatory activity in mouse assessed as inhibition of carrageenan-induced increase in paw volume at 200 mg/kg administered 1 hr prior to carrageenan challenge measured after 3 hrs relative to control; format: functional
Outline: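 Mice were fasted 2 h and placed in groups of five. Controls received saline i.p. Phenylbutazone was given at 100 mg/kg i.p., curcumin at 200 mg/kg i.p., and derivatives at 200 mg/kg. After 1 h, 0.1 mL of 1% carrageenan in saline was injected subplantar into the right hind paw. Paw volume was followed by plethysmometer for 3 h, and % inhibition was calculated as (Vc − Vt)/Vc × 100.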

Salmonella typhi [18] = assay: Antimicrobial activity against Salmonella typhi ATCC 23564 assessed as diameter of inhibition zone at 40 uM after 24 hrs by Kirby -Baur disc diffusion method; format: functional, Salmonella enterica subsp. enterica serovar Typhi; details: Salmonella enterica, ATCC 23564, 24 h; read-out: DIZ
Staphylococcus aureus [19] = assay: Antimicrobial activity against Staphylococcus aureus ATCC 11632 assessed as diameter of inhibition zone at 40 uM after 24 hrs by Kirby -Baur disc diffusion method; format: functional; details: ATCC 11632, 24 h, read-out: DIZ; outline: as §2
Aspergillus flavus [20] = assay: Antifungal activity against Aspergillus flavus MTCC 1021 assessed as zone of inhibition at 20 uM after 48 hrs by disc diffusion method; format: functional; outline: as §3
HeLa = assay: Cytotoxicity against human HeLa cells after 24 hrs by MTT assay; format: functional, cell-based; outline: as §4
Aspergillus flavus [21] = assay: Antifungal activity against Aspergillus flavus MTCC 1021 assessed as zone of inhibition at 40 uM after 48 hrs by disc diffusion method; format: functional; details: MTCC 1021, 48 h, read-out: IZ; outline: as §3
Curvularia lunata [22] = assay: Antifungal activity against Curvularia lunata MTCC 581 assessed as zone of inhibition at 80 uM after 48 hrs by disc diffusion method; format: functional; details: MTCC 581, 48 h, read-out: IZ; outline: as §3
Pseudomonas aeruginosa [23] = assay: Antimicrobial activity against Pseudomonas aeruginosa ATCC 15499 assessed as diameter of inhibition zone at 40 uM after 24 hrs by Kirby -Baur disc diffusion method; format: functional; details: ATCC 15499, 24 h, read-out: DIZ; outline: as §2
Pseudomonas aeruginosa [24] = assay: Antimicrobial activity against Pseudomonas aeruginosa ATCC 15499 assessed as diameter of inhibition zone at 20 uM after 24 hrs by Kirby -Baur disc diffusion method; format: functional; details: ATCC 15499, 24 h, read-out: DIZ; outline: as §2
Curvularia lunata [25] = assay: Antifungal activity against Curvularia lunata MTCC 581 assessed as zone of inhibition at 40 uM after 48 hrs by disc diffusion method; format: functional; details: MTCC 581, 48 h, read-out: IZ; outline: as §3
Bacillus cereus [26] = assay: Antimicrobial activity against Bacillus cereus MTCC 7350 assessed as diameter of inhibition zone at 40 uM after 24 hrs by Kirby -Baur disc diffusion method; format: functional; details: MTCC 7350, 24 h, read-out: DIZ; outline: as §2
Trichoderma viride [27] = assay: Antifungal activity against Trichoderma viride MTCC 1107 assessed as zone of inhibition at 20 uM after 48 hrs by disc diffusion method; format: functional; details: MTCC 1107, 48 h, read-out: IZ; outline: as §3
Escherichia coli [28] = assay: Antimicrobial activity against Escherichia coli ATCC 35218 after 24 hrs by broth micro serial dilution method; format: functional; details: ATCC 35218, 24 h; outline: as §1
Salmonella typhi [29] = assay: Antimicrobial activity against Salmonella typhi ATCC 23564 assessed as diameter of inhibition zone at 80 uM after 24 hrs by Kirby -Baur disc diffusion method; format: functional, Salmonella enterica subsp. enterica serovar Typhi; details: Salmonella enterica, ATCC 23564, 24 h; read-out: DIZ
Salmonella typhi [30] = assay: Antimicrobial activity against Salmonella typhi ATCC 23564 assessed as diameter of inhibition zone at 20 uM after 24 hrs by Kirby -Baur disc diffusion method; format: functional, Salmonella enterica subsp. enterica serovar Typhi; details: Salmonella enterica, ATCC 23564, 24 h; read-out: DIZ
Trichoderma viride [31] = assay: Antifungal activity against Trichoderma viride MTCC 1107 assessed as zone of inhibition at 40 uM after 48 hrs by disc diffusion method; format: functional; details: MTCC 1107, 48 h, read-out: IZ; outline: as §3
Aspergillus niger [32] = assay: Antifungal activity against Aspergillus niger MTCC 1108 assessed as zone of inhibition at 80 uM after 48 hrs by disc diffusion method; format: functional; details: MTCC 1108, 48 h, read-out: IZ; outline: as §3
Aspergillus flavus [33] = assay: Antifungal activity against Aspergillus flavus MTCC 1021 assessed as zone of inhibition at 80 uM after 48 hrs by disc diffusion method; format: functional; details: MTCC 1021, 48 h, read-out: IZ; outline: as §3
Trichoderma viride [34] = assay: Antifungal activity against Trichoderma viride MTCC 1107 after 48 hrs; format: functional; details: MTCC 1107, 48 h
HCT-116 = assay: Cytotoxicity against human HCT116 cells after 24 hrs by MTT assay; format: functional, cell-based; outline: as §4
Pseudomonas aeruginosa [35] = assay: Antimicrobial activity against Pseudomonas aeruginosa ATCC 15499 after 24 hrs by broth micro serial dilution method; format: functional; details: ATCC 15499, 24 h; outline: as §1
Curvularia lunata [36] = assay: Antifungal activity against Curvularia lunata MTCC 581 assessed as zone of inhibition at 20 uM after 48 hrs by disc diffusion method; format: functional; details: MTCC 581, 48 h, read-out: IZ; outline: as §3

With `COc1cc(/C=C/C(O)=C/C(/C=C/c2ccc(O)c(OC)c2)=N/c2ccc(S(=O)(=O)Nc3cc(C)on3)cc2)ccc1O` the MIC (Bacillus cereus [1]) was 20 µM (≈ 12.1 µg/mL), the MIC (Aspergillus flavus [2]) was greater than 80 µM and the MIC (Aspergillus niger [3]) was 40 µM (≈ 24.1 µg/mL). For the same molecule, the zone of inhibition at 80 µM (Staphylococcus aureus [4]) was 24 mm, the zone of inhibition at 20 µM (Escherichia coli [5]) was 19 mm and the MIC (Salmonella typhi [6]) was 20 µM (≈ 12.1 µg/mL). It also gave a zone of inhibition at 80 µM (Bacillus cereus [7]) of 21 mm, a zone of inhibition at 80 µM (Trichoderma viride [8]) of 13 mm and an MIC (Curvularia lunata [9]) of 80 µM (≈ 48.3 µg/mL). The zone of inhibition at 80 µM (Pseudomonas aeruginosa [10]) was 25 mm, the MIC (Staphylococcus aureus [11]) was 20 µM (≈ 12.1 µg/mL) and the zone of inhibition at 20 µM (Bacillus cereus [12]) was 13 mm. The zone of inhibition at 20 µM (Staphylococcus aureus [13]) was 17 mm, the “inhibition zone (IZ)” value (Aspergillus niger [14]) was “inactive” and the IC50 (HepG2) was 25 µM. The zone of inhibition at 80 µM (Escherichia coli [15]) was 27 mm, the IC50 (QG-56) was 50 µM and the zone of inhibition at 40 µM (Escherichia coli [16]) was 21 mm. It also gave a zone of inhibition at 40 µM (Aspergillus niger [17]) of 9 mm, an inhibition in vivo at 200 mg/kg (Mus musculus) of 33.8% and a zone of inhibition at 40 µM (Salmonella typhi [18]) of 17 mm. The zone of inhibition at 40 µM (Staphylococcus aureus [19]) was 21 mm, the “inhibition zone (IZ)” value (Aspergillus flavus [20]) was “inactive” and the IC50 (HeLa) was 50 µM. For the same molecule, the zone of inhibition at 40 µM (Aspergillus flavus [21]) was 9 mm, the zone of inhibition at 80 µM (Curvularia lunata [22]) was 11 mm and the zone of inhibition at 40 µM (Pseudomonas aeruginosa [23]) was 23 mm. For the same molecule, the zone of inhibition at 20 µM (Pseudomonas aeruginosa [24]) was 17 mm, the zone of inhibition at 40 µM (Curvularia lunata [25]) was 10 mm and the zone of inhibition at 40 µM (Bacillus cereus [26]) was 18 mm. For the same molecule, the zone of inhibition at 20 µM (Trichoderma viride [27]) was 9 mm, the MIC (Escherichia coli [28]) was 20 µM (≈ 12.1 µg/mL) and the zone of inhibition at 80 µM (Salmonella typhi [29]) was 20 mm. For the same molecule, the zone of inhibition at 20 µM (Salmonella typhi [30]) was 12 mm, the zone of inhibition at 40 µM (Trichoderma viride [31]) was 11 mm and the zone of inhibition at 80 µM (Aspergillus niger [32]) was 12 mm. It also gave a zone of inhibition at 80 µM (Aspergillus flavus [33]) of 11 mm, an MIC (Trichoderma viride [34]) of 80 µM (≈ 48.3 µg/mL) and an IC50 (HCT-116) of 25 µM. The MIC (Pseudomonas aeruginosa [35]) was 20 µM (≈ 12.1 µg/mL) and the zone of inhibition at 20 µM (Curvularia lunata [36]) was 9 mm.
